Test results as given in ChEMBL document CHEMBL4033780, “Lipidated Brartemicin Analogues Are Potent Th1-Stimulating Vaccine Adjuvants” (J Med Chem, 2018).
Where a chain is given by its changes, count along the chain named. Activity calls are given as the source filed them. The calls are words filed in the database; no cut-off is given here.

Tests used:
[1] = species on record: Mus musculus; assay: Adjuvant activity in immunized C57BL/6 mouse assessed as increase in OVA-specific IgG2c production in serum at 0.3 umol treated with ovalbumin for 7 days followed by stimulation with OVA for 7 days and restimulation with OVA measured 24 to 48 hrs post OVA challenge relative to control; format: functional
[2] = species on record: Mus musculus; assay: Adjuvant activity in immunized C57BL/6 mouse assessed as increase in antigen specific IFNgamma production in spelnocytes at 0.3 umol treated with ovalbumin for 7 days followed by stimulation with OVA for 7 days and restimulation with OVA measured 24 to 48 hrs post OVA challenge; format: functional, cell-based
Method in brief: (§1)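 C57BL/6 mice (8–12 wk) given s.c. oil-in-water emulsion (mineral oil/Tween-80/PBS 9:1:90) holding OVA 200 μg ± adjuvant 0.3 μmol; controls were OVA alone or no OVA. Footpad challenge with OVA 100 μg on day 7, spleens taken day 14. Splenocytes restimulated with OVA 10, 30 or 100 μg/mL. Cell number read at 450 nm after 3 h with a count reagent; IFN-γ and IL-17 measured by ELISA.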

[3] = species on record: Mus musculus; assay: Adjuvant activity in immunized C57BL/6 mouse assessed as increase in IL-17 production in spelnocytes at 0.3 umol treated with ovalbumin for 7 days followed by stimulation with OVA for 7 days and restimulation with OVA measured 24 to 48 hrs post OVA challenge; format: functional, cell-based; method in brief: as §1
[4] = species on record: Mus musculus; assay: Adjuvant activity in immunized C57BL/6 mouse assessed as increase in OVA-specific IgG production in serum at 0.3 umol treated with ovalbumin for 7 days followed by stimulation with OVA for 7 days and restimulation with OVA measured 24 to 48 hrs post OVA challenge; format: functional
Method in brief: (§2)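 Sera were taken on days 0, 7 and 14 from C57BL/6 mice sensitized s.c. with emulsion containing OVA 200 μg ± adjuvant 0.3 μmol and footpad-challenged with OVA on day 7. OVA-specific IgG, IgG1, IgG2b and IgG2c were measured by ELISA with HRP-coupled anti-mouse secondaries. EC50 was taken from absorbance at 450 nm plotted against log serum concentration.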

[5] = target: T1, C-type lectin domain family 4 member E (Mus musculus) (UniProt Q9R0Q8); assay: Agonist activity at mincle in wild type C57BL/6 mouse GM-CSF derived BMDM assessed as increase in MIP2 release at 0.1 to 1 nmol after 24 hrs by sandwich ELISA
T1 sequence (whole entry): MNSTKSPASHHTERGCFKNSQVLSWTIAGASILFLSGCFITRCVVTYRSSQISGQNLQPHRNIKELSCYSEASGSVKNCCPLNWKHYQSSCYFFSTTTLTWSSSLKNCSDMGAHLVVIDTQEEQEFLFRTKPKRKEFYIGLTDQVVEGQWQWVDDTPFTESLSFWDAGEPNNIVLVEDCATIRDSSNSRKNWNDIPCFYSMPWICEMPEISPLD
Method in brief: (§3)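 Wild-type or Mincle−/− C57BL/6 bone marrow was cultured 8 days with GM-CSF 50 ng/mL in complete RPMI. Macrophages were detached with Acutase and seeded on ligand-coated plates (0.1 or 1 nmol/well); LPS 100 ng/mL was used as comparator. Supernatant was taken at 24 h and TNF, IL-6, IL-1β and MIP-2 measured by sandwich ELISA. Representative of three experiments in triplicate (±SD).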

[6] = species on record: Mus musculus; assay: Adjuvant activity in immunized C57BL/6 mouse assessed as footpad swelling at 0.3 umol treated with ovalbumin for 7 days followed by stimulation with OVA for 7 days measured 24 to 48 hrs post OVA challenge; format: functional
[7] = target: T1, C-type lectin domain family 4 member E (Mus musculus); assay: Agonist activity at mincle in wild type C57BL/6 mouse GM-CSF derived BMDM assessed as increase in TNF release at 0.1 to 1 nmol after 24 hrs by sandwich ELISA; method in brief: as §3
[8] = species on record: Mus musculus; assay: Adjuvant activity in immunized C57BL/6 mouse assessed as increase in OVA-specific IgG2b production in serum at 0.3 umol treated with ovalbumin for 7 days followed by stimulation with OVA for 7 days and restimulation with OVA measured 24 to 48 hrs post OVA challenge; format: functional
[9] = target: T1, C-type lectin domain family 4 member E (Mus musculus); assay: Agonist activity at mincle in wild type C57BL/6 mouse GM-CSF derived BMDM assessed as increase in IL-6 release at 0.1 to 1 nmol after 24 hrs by sandwich ELISA; method in brief: as §3
[10] = target: T1, C-type lectin domain family 4 member E (Mus musculus); assay: Agonist activity at mincle in wild type C57BL/6 mouse GM-CSF derived BMDM assessed as increase in IL-1beta release at 0.1 to 1 nmol after 24 hrs by sandwich ELISA; method in brief: as §3
[11] = species on record: Mus musculus; assay: Adjuvant activity in immunized C57BL/6 mouse assessed as increase in OVA-specific IgG1 production in serum at 0.3 umol treated with ovalbumin for 7 days followed by stimulation with OVA for 7 days and restimulation with OVA measured 24 to 48 hrs post OVA challenge relative to control; format: functional; method in brief: as §2
[12] = target: T2, C-type lectin domain family 4 member E (Homo sapiens) (UniProt Q9ULY5); assay: Agonist activity at human mincle coupled with FcRgamma expressed in 2B4-NFAT-GFP reporter cells at higher concentration after 18 hrs by flow cytometric analysis; format: cell-based
T2 sequence (whole entry): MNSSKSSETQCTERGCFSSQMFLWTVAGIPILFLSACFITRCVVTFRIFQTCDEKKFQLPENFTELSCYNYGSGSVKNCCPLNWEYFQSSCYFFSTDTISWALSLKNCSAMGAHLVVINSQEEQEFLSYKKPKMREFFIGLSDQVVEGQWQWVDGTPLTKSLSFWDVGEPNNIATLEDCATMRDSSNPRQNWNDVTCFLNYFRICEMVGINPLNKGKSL
Method in brief: (§4)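 2B4 NFAT-GFP reporter cells expressing mouse or human Mincle plus FcRγ were placed on plates coated with ligand at 0.01, 0.1 or 1 nmol/well; cells expressing FcRγ only served as negative control. Ligand was coated from isopropanol, 0.05 mM, and solvent evaporated. After 18 h, cells were harvested, stained with propidium iodide and GFP read by flow cytometry. Mean of three experiments in duplicate (±SEM).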

[13] = Toxicity in Atlantic horseshoe crab blood limulus amebocyte lysate by chromogenic endotoxin test; conditions: limulus polyphemus
Method in brief: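 Endotoxin was measured by chromogenic Limulus amebocyte lysate assay at a sensitivity of ≤0.1 EU/mL.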

[14] = target: T1, C-type lectin domain family 4 member E (Mus musculus); assay: Binding affinity to recombinant mouse mincle extracellular domain fused with human IgG Fc expressed in HEK293T cells at 0.1 nmol by ELISA; format: cell-based; conditions: HEK-293T
[15] = test system: BMDM; assay: Immunostimulatory activity in mincle-/- C57BL/6 mouse GM-CSF derived BMDM assessed as increase in TNF release at […] after 24 hrs by sandwich ELISA method; format: functional, cell-based; method in brief: as §3
[16] = test system: BMDM; assay: Immunostimulatory activity in mincle-/- C57BL/6 mouse GM-CSF derived BMDM assessed as increase in MIP2 release at […] after 24 hrs by sandwich ELISA method; format: functional, cell-based; method in brief: as §3
[17] = test system: BMDM; assay: Immunostimulatory activity in mincle-/- C57BL/6 mouse GM-CSF derived BMDM assessed as increase in IL-6 release at […] after 24 hrs by sandwich ELISA method; format: functional, cell-based; method in brief: as §3
[18] = test system: BMDM; assay: Immunostimulatory activity in mincle-/- C57BL/6 mouse GM-CSF derived BMDM assessed as increase in IL-1beta release at […] after 24 hrs by sandwich ELISA method; format: functional, cell-based; method in brief: as §3
[19] = target: T1, C-type lectin domain family 4 member E (Mus musculus); assay: Agonist activity at mouse mincle coupled with FcRgamma expressed in 2B4-NFAT-GFP reporter cells at higher concentration after 18 hrs by flow cytometric analysis; format: cell-based; method in brief: as §4
[20] = target: T2, C-type lectin domain family 4 member E (Homo sapiens); assay: Binding affinity to recombinant human mincle extracellular domain fused with human IgG Fc expressed in HEK293T cells at 0.1 nmol by ELISA; format: cell-based; conditions: HEK-293T
[21] = target: T2, C-type lectin domain family 4 member E (Homo sapiens); assay: Agonist activity at human mincle coupled with FcRgamma expressed in 2B4-NFAT-GFP reporter cells up to 1 nmol after 18 hrs by flow cytometric analysis; format: cell-based; method in brief: as §4
[22] = target: T1, C-type lectin domain family 4 member E (Mus musculus); assay: Agonist activity at mouse mincle coupled with FcRgamma expressed in 2B4-NFAT-GFP reporter cells up to 1 nmol after 18 hrs by flow cytometric analysis; format: cell-based; method in brief: as §4
[23] = test system: T3, C-type lectin domain family 4 member E (Homo sapiens), Q9ULY5 [R183A]; assay: Agonist activity at human mincle R183A mutant expressed in NFAT-GFP reporter cells up to 3000 pmol after 18 hrs by flow cytometric analysis; format: cell-based
T3 sequence (whole entry): T2 sequence (whole entry) with R183A
Method in brief: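 The hMincle R183A mutant, made by site-directed mutagenesis, was retrovirally introduced into 2B4 NFAT-GFP cells expressing FcRγ only. Cells were stimulated on plates coated with increasing ligand amounts for 18 h, and NFAT-GFP was read by flow cytometry. Mean of two independent experiments in duplicate (±SEM).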

SMILES	Activity [5]	Activity [7]	Activity [9]	Activity [10]	Activity [13]	Activity [14]	Activity [15]	Activity [16]	Activity [17]	Activity [18]	Activity [20]	Activity [21]	Activity [22]	other results
CCCCCCCCCCCCCCCCCCCCCC(=O)OC[C@H]1O[C@H](O[C@H]2O[C@H](COC(=O)CCCCCCCCCCCCCCCCCCCCC)[C@@H](O)[C@H](O)[C@H]2O)[C@H](O)[C@@H](O)[C@@H]1O	Active	Active	Active	Active										Activity [1]: Active; Activity [2]: inactive; Activity [3]: inactive; Activity [4]: Active; Activity [6]: inactive; Activity [8]: Active; Activity [11]: Active
CCCCOc1ccc(C(=O)OC[C@H]2O[C@H](O[C@H]3O[C@H](COC(=O)c4ccc(OCCCC)cc4O)[C@@H](O)[C@H](O)[C@H]3O)[C@H](O)[C@@H](O)[C@@H]2O)c(O)c1	Active	inactive	inactive	inactive	<= 0.1 EU/ml	inactive	inactive	inactive	inactive	inactive	inactive			Activity [12]: Active; Activity [19]: Active
CCCCCCCOc1ccc(C(=O)OC[C@H]2O[C@H](O[C@H]3O[C@H](COC(=O)c4ccc(OCCCCCCC)cc4O)[C@@H](O)[C@H](O)[C@H]3O)[C@H](O)[C@@H](O)[C@@H]2O)c(O)c1	Active	Active	Active	Active	<= 0.1 EU/ml	Active	inactive	inactive	inactive	inactive	Active	Active	Active	
CCCCCCCOc1ccc(C(=O)OC[C@H]2O[C@H](O[C@H]3O[C@H](COC(=O)c4ccc(OCCCCCCC)cc4)[C@@H](O)[C@H](O)[C@H]3O)[C@H](O)[C@@H](O)[C@@H]2O)cc1	Active	Active	Active	Active	<= 0.1 EU/ml	Active	inactive	inactive	inactive	inactive	Active	Active	Active	
CCCCCCCCCCCCCCCCCCCCCCCCCC(O)C(CCCCCCCCCCC1CC1CCCCCCCCCCCCCCCCCC)C(=O)OC[C@H]1O[C@H](O[C@H]2O[C@H](COC(=O)C(CCCCCCCCCCCCCCCCCCCCCCCC)C(O)CCCCCCCCCCCC3CC3CCCCCCCCCCCCCCCCCC)[C@@H](O)[C@H](O)[C@H]2O)[C@H](O)[C@@H](O)[C@@H]1O (stereo not given in full)	Active	Active	Active	Active										Activity [23]: Active
